Laboratory results published in ChEMBL document CHEMBL1142516, “Design, synthesis, and structure-affinity relationships of novel series of sialosides as CD22-specific inhibitors” (J Med Chem, 2008).

How the values were obtained:
[1] = biological target: T1, B-cell receptor CD22 (Homo sapiens, UniProt P20273); experiment: Binding affinity to biotinylated human CD22-human IgG1 chimeric protein expressed in mouse J558LST6 cells by flow cytometry; type: cell-based
T1 sequence (P20273 whole entry): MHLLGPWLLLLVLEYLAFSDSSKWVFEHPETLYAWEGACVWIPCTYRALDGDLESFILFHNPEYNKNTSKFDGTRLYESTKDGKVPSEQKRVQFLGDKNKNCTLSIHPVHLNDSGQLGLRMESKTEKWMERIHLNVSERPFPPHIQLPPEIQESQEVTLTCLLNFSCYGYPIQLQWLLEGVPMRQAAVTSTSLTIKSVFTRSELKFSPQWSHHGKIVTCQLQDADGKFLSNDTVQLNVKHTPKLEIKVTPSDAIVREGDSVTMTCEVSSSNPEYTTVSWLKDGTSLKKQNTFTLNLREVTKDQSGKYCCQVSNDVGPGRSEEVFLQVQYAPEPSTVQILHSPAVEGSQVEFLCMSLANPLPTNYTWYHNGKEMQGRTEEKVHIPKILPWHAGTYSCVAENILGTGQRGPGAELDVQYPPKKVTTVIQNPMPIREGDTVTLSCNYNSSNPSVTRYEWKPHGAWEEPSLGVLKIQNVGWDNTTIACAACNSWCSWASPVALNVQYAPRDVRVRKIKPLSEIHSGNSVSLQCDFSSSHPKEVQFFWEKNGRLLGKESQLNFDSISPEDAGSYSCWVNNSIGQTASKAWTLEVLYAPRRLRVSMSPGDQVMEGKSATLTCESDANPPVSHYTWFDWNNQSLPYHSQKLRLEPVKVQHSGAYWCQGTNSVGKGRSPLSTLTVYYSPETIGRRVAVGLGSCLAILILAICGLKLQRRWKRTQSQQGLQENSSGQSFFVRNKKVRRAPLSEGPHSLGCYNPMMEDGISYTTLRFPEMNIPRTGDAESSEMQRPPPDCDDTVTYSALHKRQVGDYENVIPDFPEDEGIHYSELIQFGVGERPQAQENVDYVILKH
Outline: (§1)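 IC50 from inhibition of CD22-Fc binding to alpha2,6-sialic acid on ST6GalI-transfected J558L mouse myeloma cells (J558LST6), incubated with CD22-Fc plus varied sialoside concentrations. Detection with Alexa Fluor 647-streptavidin, 30 min on ice, then flow cytometry. % binding = (A−B)/(C−B)×100 using MFI: A, sialoside sample; B, parent J558L; C, untreated J558LST6. IC50 taken as 50% binding inhibition; means of ≥3 independent determinations.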

[2] = Binding affinity to biotinylated mouse CD22-human IgG1 chimeric protein expressed in mouse J558LST6 cells by flow cytometry; type: cell-based; outline: as §1

| IC50 [1] | IC50 [2] | Structure (SMILES) |
| --- | --- | --- |
| 550 µM | 833 µM | C[Si](C)(C)CCO[C@@H]1O[C@H](CO[C@]2(C(=O)O)C[C@H](O)[C@@H](NC(=O)CO)[C@H]([C@H](O)[C@H](O)CO)O2)[C@H](O)[C@H](O)[C@H]1O |
| 125 µM | 115 µM | COc1ccc(O[C@@H]2O[C@H](CO[C@]3(C(=O)O)C[C@H](O)[C@@H](NC(=O)CO)[C@H]([C@H](O)[C@H](O)CNC(=O)c4ccccc4)O3)[C@H](O)[C@H](O)[C@H]2O)cc1 |
| 148 µM | 497 µM | COc1ccc(O[C@@H]2O[C@H](CO[C@]3(C(=O)O)C[C@H](O)[C@@H](NC(=O)CO)[C@H]([C@H](O)[C@H](O)CO)O3)[C@H](O)[C@H](O)[C@H]2O)cc1 |
| 85 µM | 93.1 µM | COc1ccc(O[C@@H]2O[C@H](CO[C@]3(C(=O)O)C[C@H](O)[C@@H](NC(=O)CO)[C@H]([C@H](O)[C@H](O)CN)O3)[C@H](O)[C@H](O)[C@H]2O)cc1 |
